Assay results taken from ChEMBL document CHEMBL2157901, “Synthesis, biological evaluation and molecular modeling of dihydro-pyrazolyl-thiazolinone derivatives as potential COX-2 inhibitors” (Bioorg Med Chem, 2012).
Calls of active or inactive are those of the source. The rule behind the calls is not given here.

Experiments:
[1] = Cytotoxicity against LPS-activated mouse RAW264.7 cells after 24 hrs by MTT method; format: cell-based; details: LPS-activated RAW264.7 cells
Summary of the method: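 MTT assay in RAW264.7 cells grown in DMEM with 5% FBS, penicillin and streptomycin at 37 °C under 5% CO₂. Cells were seeded at 5 × 10⁴ per well and exposed for 24 h to compounds diluted from DMSO stocks (0.1% DMSO final). MTT (4 mg/mL) was added 4 h before the end, then plates were centrifuged and supernatant removed. CC₅₀ is the concentration cutting viability to 50%; mean of three experiments in triplicate.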

[2] = target: T1, Prostaglandin G/H synthase 2 (Homo sapiens, UniProt P35354); assay: Inhibition of COX-2 by chemiluminescent assay
T1 sequence (P35354 whole entry): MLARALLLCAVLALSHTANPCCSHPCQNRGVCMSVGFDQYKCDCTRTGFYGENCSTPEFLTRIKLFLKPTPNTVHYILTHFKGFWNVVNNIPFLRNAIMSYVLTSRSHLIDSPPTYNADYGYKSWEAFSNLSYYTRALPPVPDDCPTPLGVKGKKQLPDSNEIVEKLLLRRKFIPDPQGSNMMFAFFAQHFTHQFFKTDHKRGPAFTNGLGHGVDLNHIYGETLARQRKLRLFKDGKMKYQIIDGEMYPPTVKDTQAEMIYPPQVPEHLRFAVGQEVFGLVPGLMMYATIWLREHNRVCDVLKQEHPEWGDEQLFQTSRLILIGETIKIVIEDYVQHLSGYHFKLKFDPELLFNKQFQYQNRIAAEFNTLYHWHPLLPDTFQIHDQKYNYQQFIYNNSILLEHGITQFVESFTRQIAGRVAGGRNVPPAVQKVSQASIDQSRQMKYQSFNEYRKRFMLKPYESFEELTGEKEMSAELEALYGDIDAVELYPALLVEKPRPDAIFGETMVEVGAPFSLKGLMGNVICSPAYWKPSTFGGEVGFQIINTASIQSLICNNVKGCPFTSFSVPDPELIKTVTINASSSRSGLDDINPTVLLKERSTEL

[3] = Selectivity index, ratio of IC50 for COX-1 to IC50 for COX-2
Summary of the method: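 COX-1 and COX-2 inhibition measured with a chemiluminescent enzyme assay kit. Each IC₅₀ (50% enzyme inhibition) is the mean of two determinations. Selectivity index taken as COX-1 IC₅₀ divided by COX-2 IC₅₀.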

[4] = target: Prostaglandin G/H synthase 1 (Homo sapiens, UniProt P23219); assay: Inhibition of COX-1 by chemiluminescent assay
Chain of Prostaglandin G/H synthase 1 (P23219 whole entry): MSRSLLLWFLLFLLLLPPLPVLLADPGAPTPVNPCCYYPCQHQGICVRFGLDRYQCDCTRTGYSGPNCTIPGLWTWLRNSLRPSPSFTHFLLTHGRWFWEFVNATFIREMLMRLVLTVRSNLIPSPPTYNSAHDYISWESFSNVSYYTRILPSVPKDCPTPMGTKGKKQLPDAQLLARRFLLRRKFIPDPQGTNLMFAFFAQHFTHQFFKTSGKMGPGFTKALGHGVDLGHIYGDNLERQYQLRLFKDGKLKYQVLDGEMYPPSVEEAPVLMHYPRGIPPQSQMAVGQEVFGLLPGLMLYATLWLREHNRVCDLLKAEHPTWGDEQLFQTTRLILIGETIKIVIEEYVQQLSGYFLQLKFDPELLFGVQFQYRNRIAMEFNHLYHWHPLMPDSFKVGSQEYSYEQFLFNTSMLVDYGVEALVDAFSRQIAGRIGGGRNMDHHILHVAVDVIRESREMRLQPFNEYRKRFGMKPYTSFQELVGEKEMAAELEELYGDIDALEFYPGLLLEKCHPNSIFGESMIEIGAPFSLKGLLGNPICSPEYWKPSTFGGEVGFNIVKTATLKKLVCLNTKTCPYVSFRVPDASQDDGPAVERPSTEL

RAW264.7 = assay: Inhibition of LPS-induced COX-2 expression in mouse RAW264.7 cells at >1.25 uM by Western blot analysis; format: functional, cell-based

IC50 [2] [µM]	Ratio IC50 [3]	IC50 [4] [µM]	SMILES	CC50 at 24 h [1] [µM]	inhibition (RAW264.7)
16.3	2.8	45.6	Cc1ccccc1C1CC(c2ccc(Cl)c(Cl)c2)=NN1C1=NC(=O)CS1 (stereo unspecified)	179	–
6.3	7.5	47.2	Cc1ccc(C2=NN(C3=NC(=O)CS3)C(c3ccccc3C)C2)cc1C (stereo unspecified)	317	–
16.1	> 3.1	> 50	O=C1CSC(N2N=C(c3ccc(Cl)c(Cl)c3)CC2c2cccc(Cl)c2)=N1 (stereo unspecified)	165	–
5.2	> 9.6	> 50	Cc1ccc(C2=NN(C3=NC(=O)CS3)C(c3cccc(Cl)c3)C2)cc1C (stereo unspecified)	178	–
19.4	1.8	34.3	O=C1CSC(N2N=C(c3ccc(Cl)c(Cl)c3)CC2c2ccc(F)cc2)=N1 (stereo unspecified)	139	–
1.2	37.8	45.3	Cc1ccc(C2CC(c3ccc(C)c(C)c3)=NN2C2=NC(=O)CS2)cc1 (stereo unspecified)	384	–
7.2	> 6.9	> 50	Cc1cccc(C2CC(c3ccc(Cl)c(Cl)c3)=NN2C2=NC(=O)CS2)c1 (stereo unspecified)	204	–
0.5	84.8	42.4	Cc1ccc(C2=NN(C3=NC(=O)CS3)C(c3ccccc3)C2)cc1C (stereo unspecified)	> 450	Active
2.9	> 17.2	> 50	COc1ccc(C2CC(c3ccc(C)c(C)c3)=NN2C2=NC(=O)CS2)cc1 (stereo unspecified)	387	–
1.8	> 27.8	> 50	Cc1ccc(C2=NN(C3=NC(=O)CS3)C(c3ccc(Br)cc3)C2)cc1C (stereo unspecified)	365	–
7.2	6.1	44.1	Cc1ccc(C2=NN(C3=NC(=O)CS3)C(c3ccccc3Cl)C2)cc1C (stereo unspecified)	227	–
2.7	> 18.5	> 50	Cc1cccc(C2CC(c3ccc(C)c(C)c3)=NN2C2=NC(=O)CS2)c1 (stereo unspecified)	237	–
6.8	> 7.4	> 50	COc1ccc(C2CC(c3ccc(Cl)c(Cl)c3)=NN2C2=NC(=O)CS2)cc1 (stereo unspecified)	264	–
6.4	6.4	40.8	Cc1ccc(C2=NN(C3=NC(=O)CS3)C(c3ccc(F)cc3)C2)cc1C (stereo unspecified)	246	–
4.5	10.8	48.6	Cc1ccc(C2=NN(C3=NC(=O)CS3)C(c3ccc(Cl)cc3)C2)cc1C (stereo unspecified)	226	–
2.7	12.3	33.2	O=C1CSC(N2N=C(c3ccc(Cl)c(Cl)c3)CC2c2ccccc2)=N1 (stereo unspecified)	295	–
4.7	9.4	44.3	Cc1ccc(C2CC(c3ccc(Cl)c(Cl)c3)=NN2C2=NC(=O)CS2)cc1 (stereo unspecified)	279	–
7.6	6.4	48.5	O=C1CSC(N2N=C(c3ccc(Cl)c(Cl)c3)CC2c2ccc(Br)cc2)=N1 (stereo unspecified)	280	–
18.4	2.2	40.2	O=C1CSC(N2N=C(c3ccc(Cl)c(Cl)c3)CC2c2ccccc2Cl)=N1 (stereo unspecified)	143	–
11.7	3.2	37.7	O=C1CSC(N2N=C(c3ccc(Cl)c(Cl)c3)CC2c2ccc(Cl)cc2)=N1 (stereo unspecified)	187	–
